Yeast life ext = yeast lifespan extension; S. cerevisiae growth with nicotinamide, OD615; deaD strain in restrictive glucose medium; inhibition of the nicotinamide effect, % at 10 µM; actives 0.68% (n = 130,000); AID 775;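 active = inhibition above a set limit, placed 3 SD over the median of all compounds, cut at about 26% in these data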;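 note: 0% = nicotinamide-treated wells and 100% = cells grown without nicotinamide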
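Test system – modified budding yeast, DeaD strain · Compound – single dose 10 µM compound, 0.25% DMSO · Times – culture preincubation 4 h, compound exposure 48 h, both 30 °C · Detection – optical density (absorbance) at 615 nm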
Measles CPE = protection of cells from measles virus; actives 1.5% (n = 140,000); protection (pct of control), % at 4 µM; AID 841; Measles virus-infected cells, CPE protection, absorbance; in the data active = protection mostly above about 24%, no sharp cut-off; inactive = mostly below about 26%
RAM inhibit = inhibitors of the yeast RAM network; S. cerevisiae dse1pr::URA3 reporter, 5-FOA growth OD615, 2 d; analog-sensitive cbk1-as2 kinase mutant strain; inhibition, % at 50 µM; actives 1.8% (n = 190,000);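 active = inhibition above a set limit, 3 SD over mean compound inhibition, cut at about 8.4% in these data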;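 note: 0% = DMSO-only wells with no growth and 100% = 10 µM 1-NA-PP1 full growth; inhibition rescues growth on 5-FOA so higher OD means more RAM inhibition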
sdo1 growth = compounds rescuing growth of sdo1-depleted yeast, bone marrow failure model; S. cerevisiae sdo1-depleted JHY4D growth rescue, OD600 30 h; hits give high values; pdr5 snq2 efflux-pump mutant strain; actives 0.21% (n = 140,000); z-score at 10 µM;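 active = z-score above 3 at both the 24 hr and the 30 hr optical density reads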;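 note: z-score against mean and SD of all compound wells on the same plate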
Yeast growth inh = reduces growth of yeast BB579 in restrictive medium. actives 0.51% (n = 140,000). S. cerevisiae BB579 growth, OD615, 48 h. inhibition, % at 10 µM;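 active = inhibition above a set limit, 3 SD over the mean compound inhibition, cut at about 44% in these data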
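test system = yeast BB579 (DeaD) | buffer or medium = restrictive CSMM-D medium | doses = single compound dose of 10 µM, 0.25% DMSO final | times = 4 h preincubation and 48 h exposure at 30 °C | technique = culture absorbance at 615 nm | benchmarks = amphotericin B 10 µg/mL, positive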
* hit, by the source's call; . = no result given. An excerpt weighted towards active compounds, which were near 3.8% of everything screened.

SMILES | Yeast life ext | Measles CPE | RAM inhibit | sdo1 growth | Yeast growth inh
O=C(NC1CCCCC1)NC1CC2CCC(C1)N2C(=O)NC1CCCCC1 (centres undefined) | -11 | 25* | 0 | 1.3 | -3
NC(=O)CSc1nc2cc3c(cc2c(=O)n1CCCC(=O)NCc1ccc2c(c1)OCO2)OCO3 | -12 | 3 | 0 | 0.1 | -27
CCOc1ccc(N2C(=O)/C(=C/c3ccccc3)N=C2SC)cc1 | . | . | 2 | . | .
CCOC(=O)Cn1cnc2sc(C(=O)OC)c(C)c2c1=O | . | . | 0 | . | .
CN=c1scc(-c2ccccc2F)n1/N=C/c1ccc(O)c(O)c1O | . | . | -1 | . | .
Cc1ccsc1-c1nc(CN2C[C@@H](C)O[C@@H](C)C2)c(C)o1 | . | . | 0 | . | .
CC(O)Cc1cn([C@@H](CCCCNC(=O)OC(C)(C)C)C(=O)N2CCN(C(=O)OC(C)(C)C)CC2)nn1 (some centres undefined) | . | . | 1 | . | .
CCOC(=O)Nc1cc(C(=O)OC)ccc1C | -9 | 33* | 1 | 0.94 | -43
COc1ccc(C(CCc2ccc(C)o2)NC(=O)Nc2ccc(OC)cc2OC)cc1 (centres undefined) | -12 | 1 | 10* | -1 | -7
CCOc1ccc(C(=O)N2CCCC2)cc1OC | -3 | 33* | 1 | 0.75 | -28
Cc1ccc(-n2c(=O)[nH]c3cc(C(=O)NC4CCN(Cc5ccccc5)CC4)ccc3c2=O)cc1 | -20 | 5 | 0 | -0.1 | -34
CC(=O)Nc1cccc(NC(=O)c2cc(-c3cccnc3)nc3ccc(Cl)cc23)c1 | . | . | 9.3* | . | .
S=c1sc2c(N3CCN(Cc4ccccc4)CC3)ncnc2n1-c1ccccc1 | -3 | 7 | 2 | -1.6 | -20
Cn1cccc1C(=O)C(=O)Nc1ccc(Cl)cc1 | -14 | 41* | -1 | -0.06 | -31
CN(NC(=O)c1ccccc1)C1=NS(=O)(=O)c2ccccc21 | . | . | 1 | . | .
O=C(/C=C/c1cn(-c2ccccc2)nc1-c1cccnc1)c1ccco1 | . | . | 0 | . | .
CCOC(=O)c1[nH]c2cc3c(cc2c1NC(=O)CN1CCC2(CC1)OCCO2)OCO3 | -21 | 4 | 0 | -0.25 | -10
COc1ccc(CN2C(=O)c3ccccc3C(/C=N/OCc3ccc(Cl)cc3)C2=O)cc1 (centres undefined) | -3 | 5 | 10* | 0.28 | -32
O=C(COC(=O)CCCNC(=O)c1ccc(Cl)cc1)Nc1ccc(Br)cc1 | 8 | 112* | 3 | -1.8 | -3
COCCCNC(=S)NNC(=O)Cn1nc(C)c(Br)c1C | 5 | 18 | 1 | 1.2 | -39
CCOCCCNc1nc2c(c(=O)n(C)c(=O)n2C)n1CCCc1ccccc1 | -15 | 67* | 0 | 0.01 | 7
COc1ccc(NC(=O)N2CCC(n3nnc4cc(C)ccc43)CC2)cc1 | . | 20 | 0 | 0.93 | -6
CCOC(=O)c1c(NC(C)=O)sc2c1CCCNC2=O | -8 | 12 | 2 | -0.05 | 21
OCC1(Cc2ccc(Cl)cc2)CCN(Cc2ccc(Oc3ncccn3)cc2)CC1 | . | . | 1 | . | .
COc1ccc(C)c2sc(NNC(=O)COc3ccccc3)nc12 | . | . | 5 | . | .
SMILES | Yeast life ext | Measles CPE | RAM inhibit | sdo1 growth | Yeast growth inh
CC(C)(C)c1ccc(C(=O)C=[N+]=[N-])cc1 | 3 | 3 | -1 | -0.05 | -62
O=C(COC(=O)c1cccnc1Nc1cccc(C(F)(F)F)c1)NC1CCS(=O)(=O)C1 (centres undefined) | -1 | 3 | 0 | -0.06 | 6
CCOC(=O)C1=C(C)N=c2s/c(=C/c3ccco3)c(=O)n2C1c1cccc(OC)c1 (centres undefined) | 1 | 9 | 9.5* | -0.98 | -40
CNc1nnc(-c2cc3cc(Cl)ccc3oc2=O)s1 | -12 | 1 | 4 | -0.58 | 57*
O=C(Oc1ccc(=O)n(-c2ccccc2)n1)c1ccccc1 | 36* | 0 | -1 | 0.09 | -52
CCOC(=O)CSC1=NC(=O)/C(=C/c2ccc(OC)cc2)S1 | 57* | 1 | 1 | -1.7 | -5
CCCn1c(=O)c(C(=O)OCC)c(O)c2cc(Br)ccc21 | . | . | 9.8* | . | .
Cc1csc(=Nc2c(C)n(C)n(-c3ccccc3)c2=O)n1Cc1ccccc1 | -6 | 17 | 3 | -0.83 | -15
Cc1nnc(Sc2nc3ccccc3o2)c2ccccc12 | -7 | 26* | -1 | -0.4 | 1
C/C=C/c1ccc(OCCCCOc2ccc(OC)cc2)c(OC)c1 | -5 | 9 | 10* | -0.59 | -44
CCn1c(O)c(N=N)c2ccccc21 | . | . | -1 | . | .
O=C(Nc1ccc(O)cc1)C1CCCO1 (centres undefined) | 53* | 15 | 1 | 0.01 | -10

High-throughput results (PubChem)
